Experimental data: ChEMBL document CHEMBL5230180, “A cationic amphiphilic peptide chaperone rescues Aβ42 aggregation and cytotoxicity” (RSC Med Chem, 2023)
Activity calls are given as the source filed them. The rule behind the calls is not given here.

How the values were obtained:
[1] = tested on: SH-SY5Y; test: Cytotoxicity against human SH-SY5Y cells assessed as reduction in cell viability at 30 uM incubated for 24 hrs by MTT assay; assay type: toxicity, cell-based
How it was run: (§1)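 SH-SY5Y neuronal cells exposed to peptide alone (1–30 μM) at 37 °C up to 24 h; viability by MTT conversion to formazan, compared with untreated control cells.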

[2] = target: Amyloid-beta precursor protein (Homo sapiens) (UniProt P05067); test: Inhibition of amyloid beta 42 (unknown origin) aggregation assessed as lag time for Abeta42 aggregation at Abeta42:compound concentration ratio of 1:1 by ThT fluorescence assay (reference value: 6.35 +/-0.32 hrs)
Amyloid-beta precursor protein (Homo sapiens), sequence (P05067 whole entry): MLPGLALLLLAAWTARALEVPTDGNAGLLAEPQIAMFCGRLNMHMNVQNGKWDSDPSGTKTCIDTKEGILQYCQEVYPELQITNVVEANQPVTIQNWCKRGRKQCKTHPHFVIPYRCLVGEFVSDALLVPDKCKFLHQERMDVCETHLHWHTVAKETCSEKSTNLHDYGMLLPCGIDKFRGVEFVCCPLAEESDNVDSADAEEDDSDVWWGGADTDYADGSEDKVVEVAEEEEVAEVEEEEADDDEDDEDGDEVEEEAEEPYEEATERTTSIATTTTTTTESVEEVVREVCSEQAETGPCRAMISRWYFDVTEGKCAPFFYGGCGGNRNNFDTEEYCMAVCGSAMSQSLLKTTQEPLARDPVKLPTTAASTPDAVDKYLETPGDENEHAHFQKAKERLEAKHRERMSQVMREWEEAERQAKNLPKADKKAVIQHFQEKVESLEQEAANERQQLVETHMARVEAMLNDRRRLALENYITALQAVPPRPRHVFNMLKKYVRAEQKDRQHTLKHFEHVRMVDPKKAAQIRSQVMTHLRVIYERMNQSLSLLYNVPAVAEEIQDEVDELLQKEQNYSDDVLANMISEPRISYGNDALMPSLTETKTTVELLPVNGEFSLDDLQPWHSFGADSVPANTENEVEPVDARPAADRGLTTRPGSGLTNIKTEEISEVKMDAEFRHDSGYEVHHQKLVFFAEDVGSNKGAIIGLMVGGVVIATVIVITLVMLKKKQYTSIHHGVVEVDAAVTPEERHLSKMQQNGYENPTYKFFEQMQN

[3] = target: Amyloid-beta precursor protein (Homo sapiens) (UniProt P05067); test: Inhibition of amyloid beta 42 (unknown origin) aggregation assessed as reduction in fluorescence intensity measured for 48 hrs by ThT fluorescence assay
How it was run: (§2)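 Soluble (pre-aggregation) Aβ42 at 25 μM with 20 μM ThT, incubated with peptide at 0.1–10 equivalents (2.5–250 μM) in 10 mM sodium phosphate, 150 mM NaCl, 1 mM EDTA, pH 7.4; time-dependent ThT fluorescence monitored, normalized to Aβ42 alone.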

[4] = target: Amyloid-beta precursor protein (Homo sapiens) (UniProt P05067); test: Inhibition of amyloid beta 42 (unknown origin) aggregation assessed as half time for Abeta42 aggregation at Abeta42:compound concentration ratio of 1:1 by ThT fluorescence assay (reference value: 9.34 +/-0.25 hrs)
[5] = tested on: SH-SY5Y; test: Protection against Abeta42-induced cytotoxicity in human SH-SY5Y cells assessed as increase in cell viability at Abeta42:compound concentration ratio of 1:1 incubated for 24 hrs by MTT assay; assay type: functional, cell-based
How it was run: (§3)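 SH-SY5Y cells given 10 μM soluble Aβ42 with peptide (1, 2, 3, 5, 10, 30 μM; 1:1 for comparison) at 37 °C up to 24 h; MTT formazan read-out relative to cells without peptide or Aβ42; IC50 from dose–response.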

[6] = target: Amyloid-beta precursor protein (Homo sapiens) (UniProt P05067); test: Inhibition of amyloid beta 42 (unknown origin) aggregation assessed as reduction in fluorescence intensity at equimolar concentration with Abeta42 incubated for 48 hrs by ThT laser scanning confocal microscopy
[7] = target: Amyloid-beta precursor protein (Homo sapiens) (UniProt P05067); test: Disruption of aggregated Amyloid beta 42 fibrils (unknown origin) assessed as reduction in fluorescence intensity at compound:Abeta42 concentration ratio of 1:1 treated with compound after 16 hrs of incubation of Abeta42 in solution by ThT fluorescence assay
How it was run: (§4)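 Aβ42 (25 μM) preincubated with 20 μM ThT at 37 °C; peptide added at 1:1 after 16 or 24 h, incubation continued and ThT fluorescence followed over time; buffer 10 mM sodium phosphate, 150 mM NaCl, 1 mM EDTA, pH 7.4.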

[8] = target: Amyloid-beta precursor protein (Homo sapiens) (UniProt P05067); test: Inhibition of amyloid beta 42 (unknown origin) aggregation assessed as reduction in fluorescence intensity at Abeta42:compound concentration ratio of 1:10 measured for 48 hrs by ThT fluorescence assay; how it was run: as §2
[9] = target: Amyloid-beta precursor protein (Homo sapiens) (UniProt P05067); test: Inhibition of amyloid beta 42 (unknown origin) aggregation assessed as reduction in fluorescence intensity at Abeta42:compound concentration ratio of 1:5 measured for 48 hrs by ThT fluorescence assay; how it was run: as §2
[10] = target: Amyloid-beta precursor protein (Homo sapiens) (UniProt P05067); test: Inhibition of amyloid beta 42 (unknown origin) aggregation assessed as reduction in fluorescence intensity at Abeta42:compound concentration ratio of 1:3 measured for 48 hrs by ThT fluorescence assay; how it was run: as §2
[11] = target: Amyloid-beta precursor protein (Homo sapiens) (UniProt P05067); test: Inhibition of amyloid beta 42 (unknown origin) aggregation assessed as decrease in absorbance at 450 nm at Abeta42:compound concentration ratio of 1:0.5 to 1:10 incubated for up to 24 hrs by ELISA
How it was run: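 Aβ42 in PBS preincubated 24 h with peptide (0.5–10 equivalents), then captured on oligomer-specific monoclonal antibody-coated wells; detection via biotinylated antibody, streptavidin-HRP and TMB, absorbance 450 nm; peptide-alone wells included.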

[12] = target: Amyloid-beta precursor protein (Homo sapiens) (UniProt P05067); test: Disruption of aggregated Amyloid beta 42 fibrils (unknown origin) assessed as reduction in fluorescence intensity at compound:Abeta42 concentration ratio of 1:1 treated with compound after 24 hrs of incubation of Abeta42 in solution by ThT fluorescence assay; how it was run: as §4
[13] = target: Amyloid-beta precursor protein (Homo sapiens) (UniProt P05067); test: Inhibition of 15N-labeled amyloid beta 42 (unknown origin) aggregation assessed as Abeta42 conformational reorganization by measuring changes in positions of Abeta42 cross-peaks at Abeta42:compound concentration ratio of 1:1 by 1H-15N HSQC NMR spectral analysis
[14] = target: Amyloid-beta precursor protein (Homo sapiens) (UniProt P05067); test: Inhibition of amyloid beta 42 (unknown origin) aggregation assessed as fluorescence intensity at 0.1 equivalents measured for 48 hrs by ThT fluorescence assay; set-up: scale not given: the % may be the effect or the level left; details: dose 0.1 equiv; how it was run: as §2
[15] = target: Amyloid-beta precursor protein (Homo sapiens) (UniProt P05067); test: Inhibition of amyloid beta 42 (unknown origin) aggregation assessed as fluorescence intensity at compound:Abeta42 concentration ratio of 1:1 measured for 48 hrs by ThT fluorescence assay; set-up: scale not given: the % may be the effect or the level left; how it was run: as §2
[16] = Hemolytic activity against red blood cells (unknown origin) upto 250 uM; assay type: toxicity, cell-based; details: erythrocyte
How it was run: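 Red blood cells treated with a range of peptide concentrations up to 250 μM; haemolysis assessed.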

[17] = tested on: SH-SY5Y; test: Protection against Abeta42-induced cytotoxicity in human SH-SY5Y cells assessed as increase in cell viability incubated for 24 hrs in presence of 10 uM Abeta42 by MTT assay; assay type: functional, cell-based; how it was run: as §3
[18] = tested on: SH-SY5Y; test: Cytotoxicity against human SH-SY5Y cells assessed as reduction in cell viability upto 30 uM incubated for 24 hrs by MTT assay; assay type: toxicity, cell-based; how it was run: as §1
[19] = target: Amyloid-beta precursor protein (Homo sapiens) (UniProt P05067); test: Inhibition of amyloid beta 42 (unknown origin) aggregation assessed as reduction in Abeta42 fibrillar network at compound:Abeta42 concentration ratio of 1:1 incubated for 48 hrs by HR-TEM analysis
How it was run: (§5)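 10 μM soluble Aβ42 incubated at 37 °C for about 48 h alone or with peptide (1:1; 10 μM); fibril morphology imaged by HR-TEM and AFM.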

[20] = target: Amyloid-beta precursor protein (Homo sapiens) (UniProt P05067); test: Inhibition of amyloid beta 42 (unknown origin) aggregation assessed as fluorescence intensity at 0.3 equivalents measured for 48 hrs by ThT fluorescence assay; set-up: scale not given: the % may be the effect or the level left; details: dose 0.3 equiv; how it was run: as §2
[21] = target: Amyloid-beta precursor protein (Homo sapiens) (UniProt P05067); test: Inhibition of amyloid beta 42 (unknown origin) aggregation assessed as lag time for Abeta42 aggregation at Abeta42:compound concentration ratio of 1:0.5 by ThT fluorescence assay (reference value: 6.35 +/-0.32 hrs)
[22] = target: Amyloid-beta precursor protein (Homo sapiens) (UniProt P05067); test: Inhibition of amyloid beta 42 (unknown origin) aggregation assessed as transformation of random coil structure to helical secondary structure with CD minima at 205 nm and 221 nm at Abeta42:compound concentration ratio of 1:1 incubated for 24 hrs by circular dichroism analysis
How it was run: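 CD spectra of 50 μM soluble Aβ42 in PBS at 0 h and after 24 h at room temperature, alone or with equimolar (50 μM) peptide; peptide alone also recorded.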

[23] = target: Amyloid-beta precursor protein (Homo sapiens) (UniProt P05067); test: Inhibition of amyloid beta 42 (unknown origin) aggregation assessed as half time for Abeta42 aggregation at Abeta42:compound concentration ratio of 1:0.5 by ThT fluorescence assay (reference value: 9.34 +/-0.25 hrs)
[24] = target: Amyloid-beta precursor protein (Homo sapiens) (UniProt P05067); test: Inhibition of amyloid beta 42 (unknown origin) aggregation assessed as reduction in Abeta42 fibrillar network at 10 uM incubated for 48 hrs by AFM analysis; how it was run: as §5
[25] = target: Amyloid-beta precursor protein (Homo sapiens) (UniProt P05067); test: Inhibition of amyloid beta 42 (unknown origin) aggregation assessed as fluorescence intensity at compound:Abeta42 concentration ratio of 0.5:1 measured for 48 hrs by ThT fluorescence assay; set-up: scale not given: the % may be the effect or the level left; how it was run: as §2
[26] = target: Amyloid-beta precursor protein (Homo sapiens) (UniProt P05067); test: Inhibition of amyloid beta 42 (unknown origin) aggregation assessed as aggregated particle size at equimolar concentration with Abeta42 incubated for 24 hrs by Dynamic light scattering based analysis (reference value: 800 nm)
How it was run: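 Dynamic light scattering of 10 μM Aβ42 with or without peptide after 24 h at 37 °C; frequency distribution of particle diameter.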

Ac-KLAKLAKKLAKL-NH2
Activity [1]: Non-Toxic | TIME [2]: 0.75 h | inhibition [3]: Dose-Dependent Effect | T1/2 [4]: 9.59 h | Activity [5]: Active

Ac-ALAALALALAALAAL-NH2
inhibition [3]: inactive

CC(=O)N[C@@H](CCCCN)C(=O)N[C@@H](CC(C)C)C(=O)N[C@@H](C)C(=O)N[C@@H](CCCCN)C(=O)N[C@@H](CC(C)C)C(=O)N[C@@H](C)C(=O)N[C@@H](CCCCN)C(=O)N[C@@H](CCCCN)C(=O)N[C@@H](CC(C)C)C(=O)N[C@@H](C)C(=O)N[C@@H](CCCCN)C(=O)N[C@@H](CC(C)C)C(=O)N[C@@H](C)C(=O)N[C@@H](CCCCN)C(=O)N[C@@H](CC(C)C)C(N)=O
inhibition [6]: Active | Activity [7]: Active | inhibition [8]: Active | inhibition [9]: Active | inhibition [10]: Active | inhibition [11]: Active | Activity [12]: Active | Activity [13]: Active | Activity [14]: 40% | Activity [15]: < 3% | Activity [16]: Non-Toxic | IC50 [17]: 8.73 µM | Activity [18]: Non-Toxic | inhibition [19]: Active | Activity [20]: 30% | TIME [21]: 1.8 h | inhibition [22]: Active | T1/2 [23]: 6.09 h | inhibition [24]: Active | Activity [5]: Active | Activity [25]: 20% | Activity [26]: 100 nm

Ac-KLAKLAKL-NH2
Activity [1]: Non-Toxic | TIME [2]: 2.14 h | inhibition [3]: Dose-Dependent Effect | T1/2 [4]: 8.22 h | Activity [5]: Active
